Active and inactive are the calls of the source. The calls are words filed in the database; no cut-off is given here.
Legend:
[1] = target: T1, Lysosomal Pro-X carboxypeptidase (Mus musculus, UniProt Q7TMR0); experiment: Inhibition of PrCP-mediated conversion of Ang3 to Ang(2-7) in mouse plasma
T1 sequence (Q7TMR0 whole entry): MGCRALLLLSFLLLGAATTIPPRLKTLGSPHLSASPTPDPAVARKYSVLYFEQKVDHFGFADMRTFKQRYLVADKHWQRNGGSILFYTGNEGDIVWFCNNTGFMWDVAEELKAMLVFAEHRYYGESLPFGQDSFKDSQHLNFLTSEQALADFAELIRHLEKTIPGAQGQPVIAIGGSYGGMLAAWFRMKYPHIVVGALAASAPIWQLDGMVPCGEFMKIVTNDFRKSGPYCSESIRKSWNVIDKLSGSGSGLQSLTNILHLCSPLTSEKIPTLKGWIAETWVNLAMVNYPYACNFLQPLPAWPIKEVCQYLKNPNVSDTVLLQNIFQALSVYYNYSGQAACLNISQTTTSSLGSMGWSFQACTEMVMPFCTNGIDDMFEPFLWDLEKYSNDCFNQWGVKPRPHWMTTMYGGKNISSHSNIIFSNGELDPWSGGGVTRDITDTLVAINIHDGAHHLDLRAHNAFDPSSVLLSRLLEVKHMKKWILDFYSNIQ
How it was run: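 Whole mouse plasma was pretreated with protease inhibitors to block non-PrCP conversion of angiotensin III. Inhibitor was then added, and the rate of conversion of AngIII to Ang(2–7) was compared with a vehicle-treated control.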

[2] = target: T1, Lysosomal Pro-X carboxypeptidase; experiment: Inhibition of recombinant mouse PrCP using Mca-Ala-Pro-Lys(Dnp)-OH as substrate measured for 30 mins by continuous fluorometric assay
[3] = Volume of distribution in mouse at 1 mg/kg, iv and 2 mg/kg, po by LC-MS/MS analysis; type: ADME, organism-based; conditions: in vivo
How it was run: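 Mouse PK with the compound formulated at 1 mg/mL in ethanol–PEG–water (20:40:40). Given IV at 1 mg/kg (n = 2) and PO at 2 mg/kg (n = 3). Blood concentrations were measured by LC/MS/MS after protein precipitation with acetonitrile. Volume of distribution is reported in L/kg.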

[4] = Clearance in mouse at 1 mg/kg, iv and 2 mg/kg, po by LC-MS/MS analysis; type: ADME, organism-based; conditions: in vivo
How it was run: (§1)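 Mice received 1 mg/kg IV (n = 2) or 2 mg/kg PO (n = 3). The formulation was 1 mg/mL in ethanol–PEG–water (20:40:40). Blood was deproteinized with acetonitrile and drug levels were measured by LC/MS/MS. Outputs were clearance, Vd, half-life, %F and dose-normalized oral AUC.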

[5] = Half life in mouse at 1 mg/kg, iv and 2 mg/kg, po by LC-MS/MS analysis; type: ADME, organism-based; conditions: in vivo; how it was run: as §1
Mus musculus [6] = experiment: Normalized AUC in mouse at 2 mg/kg, po by LC-MS/MS analysis; type: ADME, organism-based; design: dose 2 mg/kg, route oral; conditions: in vivo; how it was run: as §1
[7] = Oral bioavailability in mouse at 2 mg/kg by LC-MS/MS analysis; type: ADME, organism-based; conditions: in vivo; how it was run: as §1
[8] = Ratio of drug level in brain to plasma in MDR1A knock-out CF1 mouse at 30 mg/kg, po after 6 hrs; type: ADME, organism-based; design: dose 30 mg/kg, route oral; conditions: read-out: BPR
How it was run: (§2)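 CF1 MDR1A wild-type and MDR1A(-/-) mice (n = 4 each) received a single 30 mg/kg oral dose. Plasma and brain concentrations (nM) were measured at 2 and 6 h post-dose. The brain/plasma ratio was derived for each time point.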

[9] = Drug uptake in wild type MDR1A expressing CF1 mouse brain at 30 mg/kg, po after 2 hrs; type: ADME, organism-based; design: dose 30 mg/kg, route oral; conditions: read-out: Drug uptake; how it was run: as §2
[10] = Drug uptake in MDR1A knock-out CF1 mouse plasma at 30 mg/kg, po after 6 hrs; type: ADME, organism-based; design: dose 30 mg/kg, route oral; how it was run: as §2
[11] = Drug uptake in MDR1A knock-out CF1 mouse brain at 30 mg/kg, po after 6 hrs; type: ADME, organism-based; design: dose 30 mg/kg, route oral; conditions: read-out: Drug uptake; how it was run: as §2
[12] = Ratio of drug level in brain to plasma in wild type MDR1A expressing CF1 mouse at 30 mg/kg, po after 2 hrs; type: ADME, organism-based; design: dose 30 mg/kg, route oral; conditions: read-out: BPR; how it was run: as §2
[13] = Drug uptake in wild type MDR1A expressing CF1 mouse brain at 30 mg/kg, po after 6 hrs; type: ADME, organism-based; design: dose 30 mg/kg, route oral; conditions: read-out: Drug uptake; how it was run: as §2
[14] = Drug uptake in wild type MDR1A expressing CF1 mouse plasma at 30 mg/kg, po after 6 hrs; type: ADME, organism-based; design: dose 30 mg/kg, route oral; how it was run: as §2
[15] = Drug uptake in MDR1A knock-out CF1 mouse brain at 30 mg/kg, po after 2 hrs; type: ADME, organism-based; design: dose 30 mg/kg, route oral; conditions: read-out: Drug uptake; how it was run: as §2
[16] = Ratio of drug level in brain to plasma in MDR1A knock-out CF1 mouse at 30 mg/kg, po after 2 hrs; type: ADME, organism-based; design: dose 30 mg/kg, route oral; conditions: read-out: BPR; how it was run: as §2
[17] = Drug uptake in wild type MDR1A expressing CF1 mouse plasma at 30 mg/kg, po after 2 hrs; type: ADME, organism-based; design: dose 30 mg/kg, route oral; how it was run: as §2
[18] = Ratio of drug level in brain to plasma in wild type MDR1A expressing CF1 mouse at 30 mg/kg, po after 6 hrs; type: ADME, organism-based; design: dose 30 mg/kg, route oral; conditions: read-out: BPR; how it was run: as §2
[19] = Drug uptake in MDR1A knock-out CF1 mouse plasma at 30 mg/kg, po after 2 hrs; type: ADME, organism-based; design: dose 30 mg/kg, route oral; how it was run: as §2
Mus musculus [20] = species: Mus musculus; conditions: 10 mg/kg
Mus musculus [21] = experiment: Inhibition of wild type PrCP in mouse plasma at 30 mg/kg, sc administered for 7 days by fluorescence analysis; type: functional; conditions: 168 h, route subcutaneous
Mus musculus [22] = experiment: Induction of weight loss in PrCP knock-out mouse at 30 mg/kg, sc administered for 7 days; type: functional, organism-based; design: dose 30 mg/kg
How it was run: (§3)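 Wild-type and PrCP knockout mice (n = 8 per group) received continuous subcutaneous infusion by pump for 7 days at 10 or 30 mg/kg. The vehicle was DMSO–1,2-propanediol (1:1 v/v). Body weight and food intake were recorded daily and compared with a vehicle group. Injection-site adverse events were noted, and terminal plasma drug concentration was measured.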

Mus musculus [23] = experiment: Induction of weight loss in wild type PrCP expressing mouse at 10 mg/kg, sc administered for 7 days; type: functional, organism-based; design: dose 10 mg/kg; how it was run: as §3
Mus musculus [24] = experiment: Induction of weight loss in PrCP knock-out mouse at 10 mg/kg, sc administered for 7 days; type: functional, organism-based; design: dose 10 mg/kg; how it was run: as §3
Mus musculus [25] = experiment: Terminal plasma PrCP inhibition in eDIO mouse model at 10 mg/kg, sc administered for 7 days; type: functional; conditions: 168 h, route subcutaneous
Mus musculus [26] = experiment: Inhibition of wild type PrCP in mouse plasma at 10 mg/kg, sc administered for 7 days by fluorescence analysis; type: functional; conditions: 168 h, route subcutaneous
Mus musculus [27] = experiment: Induction of weight loss in wild type PrCP expressing mouse at 30 mg/kg, sc administered for 7 days; type: functional, organism-based; design: dose 30 mg/kg; how it was run: as §3

## O=C(CCN1CCC(c2nc(-c3ccccn3)no2)CC1)NC(c1ccncc1)c1ccc(F)cc1 (racemic)
[1]
  IC50: 15 nM

## C[C@H](NC(=O)[C@@H](NC(=O)C(C)(C)N)[C@@H](C)c1ccc(-c2ccccc2)cc1)c1ccc(Cl)cc1
[2]
  IC50: 2.3 nM
[1]
  IC50: 198 nM

## CC(NC(=O)CCN1CCC(c2ccccc2)CC1)c1ccccc1-c1ccccc1 (centres undefined)
[2]
  IC50: 5.7 nM

## O=C(CCN1CCC(c2ccccc2)CC1)NC(c1ccc(Cl)cc1)C(F)F (centres undefined)
[2]
  IC50: 17 nM
[1]
  IC50: 17 nM

## C[C@@H](c1ccc(-c2ccccc2)cc1)[C@H](NC(=O)C(C)(C)N)C(=O)NC(c1ccc(Cl)cc1)C(F)F (mixture of isomers)
[2]
  IC50: 6.6 nM
[1]
  IC50: 458 nM

## C[C@@H](c1ccc(-c2ccccc2)cc1)[C@H](NC(=O)C(C)(C)N)C(=O)NC(c1ccncc1)c1ccc(Cl)cc1 (mixture of isomers)
[2]
  IC50: 0.4 nM
[3]
  Vd: 21 L/kg
[1]
  IC50: 6 nM
[4]
  clearance: 85 mL/min/kg
[5]
  half-life: 216 min

## C[C@@H](c1ccc(-c2ccccc2)cc1)[C@H](NC(=O)C(C)(C)N)C(=O)NC(c1ccc(Cl)cc1)C(F)(F)F (mixture of isomers)
Mus musculus [6]
  AUC/dose: 0.19 µM·kg·h/mg
[3]
  Vd: 24 L/kg
[7]
  bioavailability: 40%
[4]
  clearance: 78 mL/min/kg
[5]
  half-life: 264 min

## C[C@@H](c1ccc(-c2ccccc2)cc1)[C@H](N)C(=O)NC(c1ccncc1)c1ccc(Cl)cc1 (mixture of isomers)
[2]
  IC50: 1.4 nM
[1]
  IC50: 108 nM

## C[C@H](NC(=O)CCN1CCC(c2nc(-c3ccccn3)no2)CC1)c1ccc(F)cc1
[1]
  IC50: 348 nM

## O=C(CCN1CCC(c2nc(-c3ccccn3)no2)CC1)NC(c1ccc(Cl)cc1)C(F)F (racemic)
[1]
  IC50: 156 nM

## O=C(CCN1CCC(c2ccccc2)CC1)NC(c1ccc(Cl)cc1)c1ccc(Cl)cc1
[2]
  IC50: 4 nM
[1]
  IC50: 58 nM

## C[C@@H](c1ccc(-c2ccccc2)cc1)[C@H](NC(=O)C(C)(C)N)C(=O)N1CCC[C@H]1c1nc2cc(Cl)c(Cl)cc2[nH]1
[8]
  Kp at 6 h: 3.6
[9]
  concentration at 2 h: 4 nM
[10]
  concentration at 6 h: 51 nM
[11]
  concentration at 6 h: 185 nM
[12]
  Kp at 2 h: 0.01
[13]
  concentration at 6 h: 3 nM
[14]
  concentration at 6 h: 91 nM
[15]
  concentration at 2 h: 166 nM
[16]
  Kp at 2 h: 0.9
[1]
  IC50: 26 nM
[17]
  concentration at 2 h: 306 nM
[18]
  Kp at 6 h: 0.04
[19]
  concentration at 2 h: 186 nM

## Cn1cc(C(NC(=O)CCN2CCC(c3ccccc3)CC2)c2ccc(Cl)cc2)cn1 (racemic)
[2]
  IC50: 25 nM

## C[C@H](NC(=O)[C@@H](N)[C@@H](C)c1ccc(-c2ccccc2)cc1)c1ccc(Cl)cc1
[2]
  IC50: 11 nM
[1]
  IC50: 570 nM

## C[C@H](NC(=O)CCN1CCC(c2ccccc2)CC1)c1ccc(Cl)cc1
Mus musculus [6]
  AUC/dose: < 0.01 µM·kg·h/mg
[2]
  IC50: 54 nM
[3]
  Vd: 27 L/kg
[7]
  bioavailability: < 1%
[1]
  IC50: 240 nM
[4]
  clearance: 185 mL/min/kg
[5]
  half-life: 138 min

## O=C(CCN1CCC(c2nc(-c3ccccn3)no2)CC1)NC(c1ccc(Cl)cc1)c1ccc(Cl)cc1
Mus musculus [6]
  AUC/dose: < 0.01 µM·kg·h/mg
[2]
  IC50: 10 nM
[3]
  Vd: 5.6 L/kg
[7]
  bioavailability: 1.3%
[1]
  IC50: 305 nM
[4]
  clearance: 105 mL/min/kg
[5]
  half-life: 42 min

## O=C(CCN1CCC(c2ccccc2)CC1)NC(c1ccncc1)c1ccc(Cl)cc1 (racemic)
[2]
  IC50: 2.1 nM

## C[C@H](NC(=O)CCN1CCC(c2ccccc2)CC1)c1ccc(Br)cc1
[2]
  IC50: 20 nM

## O=C(CCN1CCC(c2nc(-c3ccccn3)no2)CC1)N1CCC[C@H]1c1nc2cc(Cl)c(Cl)cc2[nH]1
[2]
  IC50: 4 nM

## O=C(CCN1CCC(c2ccccc2)CC1)N1CCC[C@H]1c1nc2cc(Cl)c(Cl)cc2[nH]1
[1]
  IC50: > 10000 nM

## O=C(CCN1CCC(c2ccccc2)CC1)NC(c1ccc(Cl)cc1)C(F)(F)F (centres undefined)
[2]
  IC50: 14 nM

## CC(C)[C@H](NC(=O)CCN1CCC(c2ccccc2)CC1)c1ccc(Cl)cc1
[2]
  IC50: 5.2 nM
Mus musculus [20]
  inhibition: inactive
Mus musculus [21]
  inhibition in vivo at 30 mg/kg: 85%
Mus musculus [22]
  Activity: Active
Mus musculus [23]
  Activity: inactive
Mus musculus [24]
  Activity: inactive
[1]
  IC50: 12.6 nM
Mus musculus [25]
  inhibition in vivo at 10 mg/kg: 65%
Mus musculus [26]
  inhibition in vivo at 10 mg/kg: 87%
Mus musculus [27]
  Activity: Active

Reference: ChEMBL document CHEMBL1938250, “The discovery of non-benzimidazole and brain-penetrant prolylcarboxypeptidase inhibitors” (Bioorg Med Chem Lett, 2012)
